PKA-R2B activ: PKA-R2B complex activation; P22694+P31323; PKA-R2B holoenzyme dissociation, Cy5-IP20 fluorescence polarization; R2B truncated from residue 108, S112A mutant; 0% DMSO only, 100% 113 µM cGMP; activation, % at 11.4 µM; 340,000 tested, 0.079% active; AID 504700;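 active means activation above a cutoff set at the mean over all compounds plus 3 SD, cut at about 18% in these data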;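 further: higher means more holoenzyme dissociation and a rise in polarization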
Neddylation inh: blocks human cullin neddylation. TR-FRET cullin neddylation, biochemical. inhibition, % at 25 µM. P61081+Q13564. AID 651699. 360,000 tested, 0.58% active; in the data active means inhibition above about 36%
Target sequence (P61081 whole entry, looked up): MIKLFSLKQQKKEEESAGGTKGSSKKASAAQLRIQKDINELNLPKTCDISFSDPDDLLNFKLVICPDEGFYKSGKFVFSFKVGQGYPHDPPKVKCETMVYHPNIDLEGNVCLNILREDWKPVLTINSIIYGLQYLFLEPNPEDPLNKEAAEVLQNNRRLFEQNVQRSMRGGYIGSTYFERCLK
Target sequence (Q13564 whole entry, looked up): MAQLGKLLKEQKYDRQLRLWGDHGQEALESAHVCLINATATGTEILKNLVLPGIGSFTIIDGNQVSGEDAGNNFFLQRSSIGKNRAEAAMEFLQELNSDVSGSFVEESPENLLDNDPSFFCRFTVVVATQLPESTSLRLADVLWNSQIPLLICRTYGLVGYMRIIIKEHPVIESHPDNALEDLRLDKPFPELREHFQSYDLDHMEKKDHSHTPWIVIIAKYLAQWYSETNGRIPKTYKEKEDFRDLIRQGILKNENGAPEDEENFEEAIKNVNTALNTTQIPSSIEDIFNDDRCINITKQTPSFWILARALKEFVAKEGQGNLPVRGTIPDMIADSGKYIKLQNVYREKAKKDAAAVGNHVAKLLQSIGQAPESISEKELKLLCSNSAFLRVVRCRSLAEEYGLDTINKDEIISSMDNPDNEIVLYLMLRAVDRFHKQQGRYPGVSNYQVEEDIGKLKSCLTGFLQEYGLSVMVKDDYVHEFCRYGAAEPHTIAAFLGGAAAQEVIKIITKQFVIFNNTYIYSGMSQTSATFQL
DDE Tn7 FP inh: DD(E)-Tn7 binding inhibition, primary FP screen; P02675; FP displacement of FITC-Tn7 peptide from fibrin DD(E); 0% = median of compound wells per plate; inhibition, % at 8.3 µM; 370,000 tested, 0.13% active; AID 720508;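 active means inhibition above the mean of compounds falling within the control limits plus 3 SD of them, cut at about 14% in these data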;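 further: 0% = plate median of compound wells and 100% = 10 µM Aha-Tn7 peptide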
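assay system = human clot-derived fibrin DD(E) complex | quantity = Fibrin-DD(E) at 2 µM final | timing = 10 min preincubation, 3 h with tracer, room temperature | signal = fluorescence polarization | measure = percent inhibition | benchmarks = high control wells with 10 µM unlabelled Aha-Tn7 peptide (full inhibition) | replicates = singlicate testing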
PKA-R1A activ: activators of PKA-R1A complex; activation, % at 11.4 µM; P00514+P68181; 340,000 tested, 0.083% active; AID 504707; PKA-R1A dissociation, Cy5-IP20 fluorescence polarization; scaled: DMSO 0%, 113 µM cGMP 100%;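 active means percent activation above the mean of all tested compounds plus 3 SD, cut at about 19% in these data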;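 further: higher means more PKAc released from R1A so a rise in polarization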
Tn6 DDE FP: disrupts Tn6 cyclic peptide binding to fibrin D-Dimer-E complex; 370,000 tested, 0.21% active; Fibrin DD(E) TRITC-Tn6 fluorescence polarization displacement; P02675; inhibition, % at 8.3 µM;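 active means inhibition above a per-campaign cutoff: mean of compounds within control limits plus 3 SD, cut at about 15% in these data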;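 further: 0% = median of all compound wells on the plate and 100% = blocking peptide control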
An asterisk follows results filed as active. Hits are enriched below; roughly 1% of the tested compounds scored in any of these assays.

CC(=O)C1(C(=O)NC2CCCC2)CC(c2ccccc2C(F)(F)F)=NO1 (stereo unspecified) was read as DDE Tn7 FP inh 1 and Tn6 DDE FP 6.
`COc1cc(C2C3=C(Nc4ncnn42)c2ccccc2CC3)cc(OC)c1OC` (stereo unspecified) gave PKA-R2B activ 0, Neddylation inh 14, DDE Tn7 FP inh -10, PKA-R1A activ -8 and Tn6 DDE FP 4.
Screening COc1ccc(/C(C)=N/NC(=O)c2cccc(S(=O)(=O)N3CCCC3)c2)c(O)c1 returned PKA-R2B activ -1, Neddylation inh 49*, DDE Tn7 FP inh 2, PKA-R1A activ -2 and Tn6 DDE FP 2.
CCCCn1c2nc3ccccc3nc2c2c(=O)n(CCC)cnc21 was read as PKA-R2B activ -6, DDE Tn7 FP inh -1, PKA-R1A activ -5 and Tn6 DDE FP -3.
Cc1csc(SCC(=O)Nc2cccc3nsnc23)n1 was read as PKA-R2B activ 7, Neddylation inh 46*, DDE Tn7 FP inh -5, PKA-R1A activ -1 and Tn6 DDE FP -7.
For CCOc1ccc(NC(=O)CN(C)C(=O)c2cc(-c3ccc(OC)cc3)nc3ccccc23)cc1OCC the results were PKA-R2B activ -2, Neddylation inh 55*, DDE Tn7 FP inh 0, PKA-R1A activ -13 and Tn6 DDE FP -3.
For O=C(CSc1nnc(Cc2cccs2)n1-c1ccccc1)Nc1ccccc1-c1ccccc1 the results were DDE Tn7 FP inh -4 and Tn6 DDE FP -2.
COc1cccc(-c2ccc3c(N)c(C(=O)NC4CC4)sc3n2)c1 was read as PKA-R2B activ -2, Neddylation inh 38*, DDE Tn7 FP inh -2, PKA-R1A activ -5 and Tn6 DDE FP -4.
Cc1ccc(CNC(=O)c2c(-c3ccccc3Cl)noc2C)cc1 was read as PKA-R2B activ 3, Neddylation inh 2, DDE Tn7 FP inh 0, PKA-R1A activ -1 and Tn6 DDE FP -4.
Cc1ccc(-c2cc(-c3nnc(SCC(=O)Nc4nccs4)n3N)[nH]n2)cc1 was read as DDE Tn7 FP inh -5 and Tn6 DDE FP -1.
`CN(C)c1ccc(C=c2c3ccccc3n3c2c2ccccc2[n+]3C)cc1` gave PKA-R2B activ -18, Neddylation inh 39*, DDE Tn7 FP inh 5, PKA-R1A activ -15 and Tn6 DDE FP 4.
Screening CCOC(=O)[C@@]12CCC3=C1N(CCC3)C(=O)[C@H](CC(=O)NCc1cccs1)C2 returned DDE Tn7 FP inh -1 and Tn6 DDE FP 5.
Screening Cc1ccccc1CSc1nc2n(n1)C(c1cccs1)C1=C(CCCC1=O)N2 (stereo unspecified) returned PKA-R2B activ 6, Neddylation inh 39*, DDE Tn7 FP inh 0, PKA-R1A activ -5 and Tn6 DDE FP -3.
Screening COc1ccc(C2CC(=O)C(c3ccccc3OC)=CN2Cc2ccccc2)cc1 (stereo unspecified) returned DDE Tn7 FP inh 6 and Tn6 DDE FP -3.
Screening CCN(C(=O)CCc1cn(CC)c2ccccc12)c1ccc(Oc2cccnc2)cc1 returned DDE Tn7 FP inh -2 and Tn6 DDE FP -6.
`Cc1ccc2nc(-c3ccc(NC(=O)CSCC(=O)O)cc3)sc2c1` gave PKA-R2B activ -10, DDE Tn7 FP inh 0, PKA-R1A activ -7 and Tn6 DDE FP 7.
For CN(C)CCn1c(SCc2ccccc2C#N)nc2c(sc3ccccc32)c1=O the results were PKA-R2B activ 3, Neddylation inh 46*, DDE Tn7 FP inh -2, PKA-R1A activ -2 and Tn6 DDE FP 11.
Screening c1ccc(-c2nc3ccccc3o2)nc1 returned PKA-R2B activ 2, Neddylation inh 27, DDE Tn7 FP inh 8, PKA-R1A activ 7 and Tn6 DDE FP -5.
`O=C(NN=Cc1ccc(O)cc1O)c1ccccc1NS(=O)(=O)c1cccs1` gave PKA-R2B activ 0, Neddylation inh 43*, DDE Tn7 FP inh 9, PKA-R1A activ -6 and Tn6 DDE FP 6.
Cc1cccn2c(=O)c3cc(C(=O)NC4CCCC4)sc3nc12 was read as PKA-R2B activ 9, Neddylation inh 64*, DDE Tn7 FP inh -6, PKA-R1A activ 5 and Tn6 DDE FP -4.
